Assay [1] has as its system T1, Lysosomal acid glucosylceramidase (Homo sapiens), P04062 [N409S].
T1 sequence (whole entry): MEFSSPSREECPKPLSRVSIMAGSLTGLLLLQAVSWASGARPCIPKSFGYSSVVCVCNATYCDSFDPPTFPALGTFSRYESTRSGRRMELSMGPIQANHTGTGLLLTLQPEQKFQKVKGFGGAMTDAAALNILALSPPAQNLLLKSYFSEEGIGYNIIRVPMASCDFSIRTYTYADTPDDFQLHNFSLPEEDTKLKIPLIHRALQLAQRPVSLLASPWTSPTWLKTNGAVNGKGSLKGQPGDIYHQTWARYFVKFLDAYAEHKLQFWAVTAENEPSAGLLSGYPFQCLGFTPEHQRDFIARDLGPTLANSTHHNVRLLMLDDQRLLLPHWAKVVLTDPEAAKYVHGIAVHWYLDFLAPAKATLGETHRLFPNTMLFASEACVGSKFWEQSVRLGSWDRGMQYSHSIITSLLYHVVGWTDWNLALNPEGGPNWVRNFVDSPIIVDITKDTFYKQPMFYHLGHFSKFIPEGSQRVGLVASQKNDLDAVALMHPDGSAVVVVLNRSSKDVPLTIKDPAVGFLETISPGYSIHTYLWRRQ
The assay can be described thus: Activity at recombinant Gcase N370S mutant in human spleen homogenates assessed as hydrolysis of 4-MU-beta-D-glucose at 50 uM. The class given is tissue-based. In outline: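 Enzyme source: human spleen homogenate, 27 μg/well, in 50 mM citric acid/K2PO4 buffer pH 5 with 0.01% Tween20. Compound pin-transferred and preincubated 5 min at room temperature. Substrate 4MU-β-glc at 1 mM final, 45 min at 37 °C. Stopped with 1 M NaOH/1 M glycine pH 10. Fluorescence read at 365 nm excitation, 440 nm emission.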

Assay [2] can be described thus: Inhibition of alpha-galactosidase.
The nature of assay [3]: Inhibition of alpha-glucosidase.
For assay [4], the target named is T2, Lysosomal acid glucosylceramidase (Homo sapiens) (UniProt P04062).
T2 sequence (whole entry): T1 sequence (whole entry) with S409N
The assay can be described thus: Binding affinity to recombinant Gcase assessed as change in melting temperature at 300 uM by fluorescence thermal shift technique. In outline:
(§1)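 Differential scanning fluorometry on recombinant wild-type GC at 2 μM final with SYPRO Orange, in 150 mM phosphate/citrate pH 4.8. 12-point DMSO dilution series, final 0.1–600 μM, 2% DMSO final; DMSO-only control. Heated 20 to 95 °C at 0.1 °C/s. Fluorescence read at 490 nm excitation, 575 nm emission. Tm derived from melt curves; shift is relative to the protein-only control.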

For assay [5], the system named is T1, Lysosomal acid glucosylceramidase (Homo sapiens), P04062 [N409S]. The assay can be described thus: Increase of GCase N370S mutant trafficking to lysosomes in human fibroblast cells assessed as colocalization of Gcase with Lamp2 at 10 uM after 5 days by immunofluorescence method. The class given is cell-based. The method, boiled down: (§2)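 Primary dermal fibroblasts from N370S/N370S Gaucher patients and a control, in chamber slides. Compounds given for five days, range 1 nM to 25 μM. Cells fixed in 3% paraformaldehyde and permeabilized with 0.1% Triton-X. Stained with rabbit anti-GCase R386 (1:500) and mouse anti-LAMP1 or LAMP-2 (1:100), then Alexa-conjugated secondaries and DAPI. Imaged by confocal microscopy for GC/LAMP2 colocalization.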

In assay [6] the target is T2, Lysosomal acid glucosylceramidase (Homo sapiens).
Assay [7] has the same target. The source holds these as a separate data set.
Assay [8] shares this target. The source holds these as a separate data set.
The target is the same in assay [9]. The assay can be described thus: Increase of GCase trafficking to lysosomes in human fibroblast cells assessed as colocalization of Gcase with Lamp2 at 10 uM after 5 days by immunofluorescence method. In kind it is cell-based. In outline:
as §2

The target is the same in assay [10]. The source holds these as a separate data set.
Assay [11] shares this target. This is another data set of the same source.
Assay [12] shares this target. The source holds these as a separate data set.
For assay [13] the target is unchanged. The source holds these as a separate data set.
The target is the same in assay [14]. The assay can be described thus: Binding affinity to recombinant Gcase assessed as change in melting temperature at 400 uM by fluorescence thermal shift technique. In outline:
as §1

Our source for the Activity and ΔTm values is ChEMBL document CHEMBL1671789, “Evaluation of quinazoline analogues as glucocerebrosidase inhibitors with chaperone activity” (J Med Chem, 2011).

As a reminder, the ΔTm is the change in melting temperature against a reference sample.

Where a chain is given by its changes, count along the chain named. Active and inactive are the calls of the source.

Turning to `Cc1ccc(S(=O)(=O)N2CCN(c3nc(-c4cccs4)cc4ccccc34)CC2)cc1`, the result in assay [1], in [2] and in [3] was inactive.

In the case of `Cc1ccc(S(=O)(=O)N2CCN(c3nc(-c4ncccn4)nc4ccccc34)CC2)cc1`, the outcome in [1], in [2] and in assay [3] was inactive.

`O=S(=O)(c1ccc(F)cc1)N1CCN(c2nc(-c3ccccc3)nc3cc(Cl)ccc23)CC1`: the outcome in assay [1], in assay [2] and in assay [3] was inactive.

On to `O=S(=O)(c1ccc2ccccc2c1)N1CCN(c2nc(-c3cccs3)nc3ccccc23)CC1`, for which the ΔTm is 19.8 °C in assay [4]; 14.5 °C in assay [6]; 1.6 °C in [7]; -1.33 °C in [8]; 10.8 °C in assay [10]; 4.35 °C in assay [11]. For the same compound, the results for the ΔTm in assay [12], in assay [13] and in [14] were 17.3 °C, -0.19 °C and 19.9 °C, respectively. Moreover, the outcome in assay [5] and in assay [9] was Active. For the same compound, the result in assay [2] and in [3] was inactive.

With `Cc1ccc(S(=O)(=O)N2CCN(c3nc(C#N)nc4ccccc34)CC2)cc1`, the outcome in [1], in [2] and in assay [3] was inactive.

For `CN1CCN(c2nc(-c3cccs3)nc3ccccc23)CC1`, the outcome in assay [1], in assay [2] and in [3] was inactive.

As to `O=S(=O)(c1ccc(Cl)cc1)N1CCN(c2nc(-c3ccc(Cl)cc3)nc3ccccc23)CC1`, the result in [1], in [2] and in assay [3] was inactive.

Regarding `O=S(=O)(c1ccccc1)N1CCN(c2nccc(-c3cccs3)n2)CC1`, the result in assay [1], in [2] and in assay [3] was inactive.

On to `Cc1ccc(S(=O)(=O)N2CCN(c3nc(-c4cccs4)nc4c3ncn4COC(=O)C(C)(C)C)CC2)cc1`, for which the outcome in assay [1], in assay [2] and in assay [3] was inactive.

Turning to `CCCN1CCN(c2nc(-c3cccs3)nc3ccccc23)CC1`, the outcome in assay [1], in assay [2] and in assay [3] was inactive.

As for `O=S(=O)(c1ccc(F)cc1)N1CCN(c2nc(-c3ccc(F)cc3)nc3cc(Cl)ccc23)CC1`, the outcome in assay [1], in assay [2] and in [3] was inactive.

Consider `O=S(=O)(c1ccc(F)cc1)N1CCN(c2nc(-c3cccc(Br)c3)nc3ccccc23)CC1`, for which the outcome in [1], in assay [2] and in [3] was inactive.

`O=S(=O)(c1ccc(C(F)(F)F)cc1)N1CCN(c2nc(-c3cccs3)nc3cc(Cl)ccc23)CC1`: the result in [1], in assay [2] and in [3] was inactive.

As for `Cc1ccc(S(=O)(=O)N2CCN(c3nc(C(N)=O)nc4ccccc34)CC2)cc1`, the outcome in assay [1], in assay [2] and in assay [3] was inactive.

On to `Cc1ccc(S(=O)(=O)N2CCN(c3nc(-c4ccc(F)cc4)nc4cc(Cl)ccc34)CC2)cc1`, for which the outcome in assay [1], in [2] and in assay [3] was inactive.

Take `O=S(=O)(c1ccc(F)cc1)N1CCN(c2nc(-c3cccs3)nc3cc(Cl)ccc23)CC1`: the result in assay [1], in assay [2] and in [3] was inactive.

Take `Cc1ccc(-c2nc(N3CCN(S(=O)(=O)c4ccc(F)cc4)CC3)c3ccc(Cl)cc3n2)cc1`: the outcome in assay [1], in [2] and in assay [3] was inactive.

As to `O=S(=O)(c1ccc(Cl)cc1)N1CCN(c2nc(-c3cccc(Br)c3)nc3ccccc23)CC1`, the result in assay [1], in assay [2] and in [3] was inactive.

With `O=S(=O)(c1ccccc1)N1CCN(c2nc(-c3ccc(F)cc3)nc3cc(Cl)ccc23)CC1`, the outcome in [1], in assay [2] and in [3] was inactive.

For `CCN1CCN(c2nc(-c3cccs3)nc3ccccc23)CC1`, the result in assay [1], in assay [2] and in assay [3] was inactive.

Regarding `Cc1ccc(S(=O)(=O)N2CCN(c3nc(-c4cccs4)nc4ccccc34)CC2)cc1`, the thermal shift (ΔTm) in assay [6] is 9.89 °C; in assay [7], -1.4 °C; in assay [8], 0.03 °C; in [10], 5.18 °C; in [11], 0.84 °C; in [12], 11 °C. Besides, the ΔTm in assay [13] was -0.09 °C. Also, the result in assay [2] and in assay [3] was inactive.

In the case of `O=S(=O)(c1ccc(Cl)cc1)N1CCN(c2nc(-c3ccc(F)cc3)nc3cc(Cl)ccc23)CC1`, the outcome in assay [1], in assay [2] and in [3] was inactive.

On to `Cc1ccc(S(=O)(=O)N2CCN(c3nc(-c4cncnc4)nc4ccccc34)CC2)cc1`, for which the outcome in assay [1], in assay [2] and in assay [3] was inactive.

For `Cc1ccc(S(=O)(=O)N2CCC(c3nc(-c4cccs4)nc4ccccc34)CC2)cc1`, the outcome in assay [1], in assay [2] and in [3] was inactive.

As for `O=S(=O)(c1ccc2ncsc2c1)N1CCN(c2nc(-c3cccs3)nc3ccccc23)CC1`, the outcome in assay [2] and in [3] was inactive.

Take `Cc1ccc(S(=O)(=O)N2CCN(c3nc(-c4ccncc4)nc4ccccc34)CC2)cc1`: the result in [2] and in assay [3] was inactive.

Turning to `CC(=O)c1ccccc1S(=O)(=O)N1CCN(c2nc(-c3cccs3)nc3ccccc23)CC1`, the result in [2] and in assay [3] was inactive.

With `Cc1ccc(S(=O)(=O)N2CCN(c3nc(-c4cccs4)nc4[nH]cnc34)CC2)cc1`, the outcome in assay [1], in [2] and in assay [3] was inactive.
